Experimental findings from ChEMBL document CHEMBL3120045, “Monovalent mannose-based DC-SIGN antagonists: targeting the hydrophobic groove of the receptor” (Eur J Med Chem, 2014) are described below.

Data set [1] has as its target T1, CD209 antigen (Homo sapiens, UniProt Q9NNX6).
T1 sequence (Q9NNX6 whole entry): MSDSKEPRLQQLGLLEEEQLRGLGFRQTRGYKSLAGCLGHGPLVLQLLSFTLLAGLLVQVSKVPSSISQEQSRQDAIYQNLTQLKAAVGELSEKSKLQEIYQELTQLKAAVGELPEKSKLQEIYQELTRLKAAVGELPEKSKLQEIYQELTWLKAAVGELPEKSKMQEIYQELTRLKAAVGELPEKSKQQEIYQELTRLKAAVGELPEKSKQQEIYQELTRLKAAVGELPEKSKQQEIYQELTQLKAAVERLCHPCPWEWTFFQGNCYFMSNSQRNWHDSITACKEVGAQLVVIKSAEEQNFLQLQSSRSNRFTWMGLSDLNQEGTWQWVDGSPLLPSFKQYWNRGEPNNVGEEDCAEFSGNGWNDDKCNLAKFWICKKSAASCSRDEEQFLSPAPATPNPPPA
Kind of data set: Antagonist activity at DC-SIGN receptor (unknown origin) assessed as inhibition of mannosylated BSA binding by SPR assay. Background: Surface plasmon resonance follows binding to a sensor surface in real time, without labels.

Data set [2] deals with T1, CD209 antigen. Nature of the data set: Displacement of biotinylated HIV1 gp120 from DC-SIGN receptor carbohydrate recognition domain (unknown origin) after 2 hrs by solid-phase competitive displacement assay.
Data set [3] in a line: Cytotoxicity against human DC at 50 uM after 24 hrs by propidium iodide staining-based flow cytometry. Put shortly:
(§1)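 Immature DCs, seeded after 5 days of culture at 0.5 × 10⁶ cells/ml, were treated with compounds at 50, 100 and 250 for 24 h. Cells were then harvested, stained with propidium iodide for 15 min and analysed by flow cytometry. The percentage of PI-positive cells was taken as the percentage of dead cells.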
On the technique in general: In flow cytometry, cells or beads pass a laser one at a time.

Data set [4] can be described thus: Cytotoxicity against human DC at 250 uM after 24 hrs by propidium iodide staining-based flow cytometry.
A short description of data set [5]: Cytotoxicity against human DC at 250 uM after 24 hrs by propidium iodide staining-based flow cytometry. Summed up:
as §1

The nature of data set [6]: Cytotoxicity against human DC at 100 uM after 24 hrs by propidium iodide staining-based flow cytometry. Put shortly: as §1
For data set [7], the target named is T1, CD209 antigen. Kind of data set: Displacement of [125I]-Man30-BSA from DC-SIGN receptor carbohydrate recognition domain (unknown origin) after 2 hrs by gamma-counting analysis. On the technique in general: Displacement assays read how much labelled ligand stays bound in the presence of the test substance.

SMILES strings stand for the structures.

As a reminder, the IC50 is the concentration at which inhibition is half-maximal. In the case of `COC(=O)[C@H]1C[C@H](OCCN=[N+]=[N-])[C@@H](O[C@H]2O[C@H](CO)[C@@H](O)[C@H](O)[C@@H]2O)C[C@@H]1C(=O)OC`, the IC50 in data set [1] amounted to 1020 µM; in data set [2], 2760 µM.
On the same counts, the results for `[N-]=[N+]=NCCO[C@H]1C[C@H](C(=O)NCc2ccc(CO)cc2)[C@@H](C(=O)NCc2ccc(CO)cc2)C[C@@H]1O[C@H]1O[C@H](CO)[C@@H](O)[C@H](O)[C@@H]1O` are 325 µM and 420 µM.
For `N#Cc1ccc(C(=O)NCC(CNC(=O)c2ccc(C#N)cc2)O[C@H]2O[C@H](CO)[C@@H](O)[C@H](O)[C@@H]2O)cc1`, the Activity entry in data set [3] is “Non-toxic”.
For `O=C(NCC(CNC(=O)c1ccc2ccccc2c1)O[C@H]1O[C@H](CO)[C@@H](O)[C@H](O)[C@@H]1O)c1ccc2ccccc2c1`, the figures for the Activity result in data set [4], in data set [5] and in data set [3] were “Toxic”, “Toxic” and “Non-toxic”, respectively.
On to `OC[C@H]1O[C@H](OC(COc2cccc3ccccc23)COc2cccc3ccccc23)[C@@H](O)[C@@H](O)[C@@H]1O`, for which the Activity result was “Toxic” in data set [4], “Toxic” in data set [5], “Toxic” in data set [6] and “Non-toxic” in data set [3].
In the case of `COc1ccc2ccc(OCC(COc3ccc4ccc(OC)cc4c3)O[C@H]3O[C@H](CO)[C@@H](O)[C@H](O)[C@@H]3O)cc2c1`, the Activity entry in data set [4] is “Toxic”; in data set [5], “Toxic”; in data set [6] it was “Toxic”; in data set [3], “Non-toxic”.
Turning to `COc1ccc(OCC(CO[C@H]2O[C@H](CO)[C@@H](O)[C@H](O)[C@@H]2O)Oc2ccc(OC)cc2)cc1` (mixture of isomers), the Activity result in data set [3] is “Non-toxic”.
For the molecule `OC[C@H]1O[C@H](OCC(COc2ccc3ccccc3c2)Oc2ccc3ccccc3c2)[C@@H](O)[C@@H](O)[C@@H]1O` (mixture of isomers), the Activity result in data set [4] is “Toxic”; in data set [5] it was “Toxic”; in data set [3] it was “Non-toxic”.
Usually Ki stands for the equilibrium dissociation constant of an inhibitor or competing ligand from its target. Lower therefore signals tighter binding. The molecule `OC[C@H]1OC(O)[C@@H](O)[C@@H](O)[C@@H]1O` (stereo partly drawn) [D-MANNOSE] came in with a Ki in data set [7] of 13100 µM.
In the case of `C[C@H](O)[C@@H](O)[C@@H](O)[C@H](O)C=O` [L-FUCOSE], the Ki in data set [7] is 6700 µM. The IC50 in data set [2] stood at 2950 µM.
